Source: ChEMBL document CHEMBL4680081, “Synthesis, photophysical properties and biological evaluation of β-alkylaminoporphyrin for photodynamic therapy” (Bioorg Med Chem, 2016)
The source made the active and inactive calls. The rule behind the calls is not given here.

Experiments:
[1] = Emission property of the compound in DMSO assessed as stokes shift by fluorescence spectrophotometric method; format: physicochemical
In short: (§1)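 Fluorescence spectra recorded on a spectrofluorometer with slits of 1 nm for excitation and 1 or 2 nm for emission.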

[2] = Absorption property of the compound in DMSO assessed as soret band absorption coefficient by UV-visible spectrophotometric method; format: physicochemical
In short: (§2)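 UV–visible absorption spectra recorded in DMSO at concentrations 1, 2, 4, 6, 8, 10 µM, with the concentration dependence used to follow aggregation.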

[3] = Absorption property of the compound in DMSO assessed as soret band maximum absorption wavelength by UV-visible spectrophotometric method; format: physicochemical; in short: as §2
[4] = Absorption property of the compound in DMSO assessed as Q band absorption coefficient by UV-visible spectrophotometric method; format: physicochemical; in short: as §2
HeLa [5] = experiment: Phototoxicity against human HeLa cells assessed as reduction in cell viability preincubated for 24 hrs followed by irradiated with 16 J/cm2 of 650 nanometer laser light measured after 24 hrs by MTT assay; format: functional, cell-based; details: light or radiation study
In short: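 HeLa cells at 2 × 10^4 cells/well were attached for 24 h and given compound at a range of final concentrations for 24 h in the dark. After two PBS washes, cells were irradiated with a 650 nm Nd:YAG laser (doses 0–16 J/cm²). MTT viability was read 24 h later as % survival normalised to no-drug cells. Triplicate experiments.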

[6] = Dark toxicity in human HeLa cells assessed as reduction in cell viability after 24 hrs by MTT assay; format: cell-based
In short: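 HeLa cells in DMEM with 10% FBS (37 °C, 5% CO2) were seeded at 2 × 10^4 cells/well and attached for 24 h. Compound at a range of final concentrations was taken up for 24 h in the dark, cells were washed with PBS and left unirradiated. MTT viability was read 24 h later as % survival normalised to no-drug cells. Triplicate experiments.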

[7] = Induction of singlet oxygen generation in DMF solution assessed as singlet oxygen quantum yield irradiated with 650 nanometer laser light by DPBF-based assay; format: functional
[8] = Emission property of the compound in DMSO assessed as maximum emission wavelength at 4 uM by fluorescence spectrophotometric method; format: physicochemical; in short: as §1
[9] = Emission property of the compound in DMSO assessed as maximum excited state emission wavelength at 4 uM by fluorescence spectrophotometric method; format: physicochemical; in short: as §1
[10] = Absorption property of the compound in DMSO assessed as Q band maximum absorption wavelength by UV-visible spectrophotometric method; format: physicochemical; in short: as §2
[11] = Absorption property of the compound in DMSO assessed as soret band wavelength molar absorption coefficient by UV-visible spectrophotometric method; format: physicochemical; in short: as §2
[12] = Absorption property of the compound in DMSO assessed as Q band wavelength molar absorption coefficient by UV-visible spectrophotometric method; format: physicochemical; in short: as §2
[13] = Absorption property of the compound in DMSO assessed as Q band molar attenuation coefficient by UV-visible spectrophotometric method; format: physicochemical; in short: as §2
[14] = Drug localization in nuclear membrane of human HeLa cells at 5 uM incubated for 4 hrs in dark by Hoechst 33342 staining based confocal fluorescence microscopy; format: ADME, cell membranes
In short: (§3)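 HeLa cells at 1 × 10^5 cells/mL on poly-L-lysine coverslips for 24 h, then 5 µM drug for 4 h in the dark at 37 °C. Nuclei were stained with Hoechst 33342 for 10 min at 37 °C, and cells fixed in 4% paraformaldehyde at 4 °C for 30 min. Confocal imaging: drug excited at 417 nm, emission 600–700 nm; Hoechst excited at 350 nm, emission 450–500 nm.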

[15] = Drug localization in cytoplasm of human HeLa cells at 5 uM incubated for 4 hrs in dark by Hoechst 33342 staining based confocal fluorescence microscopy; format: ADME, subcellular; in short: as §3
HeLa [16] = experiment: Photodynamic antitumor activity against human HeLa cells xenografted in BALB/c nude mouse assessed as reduction in tumor volume at 5 mg/kg, iv followed by laser light irradiation at 100 J/cm2

Compound | Activity [1] [nm] | Activity [2] | Activity [3] [nm] | Activity [4] | IC50 (HeLa [5]) [µM] | IC50 at 24 h [6] [µM] | Activity [7] | Activity [8] [nm] | Activity [9] [nm] | Activity [10] [nm] | Activity [11] [nm] | Activity [12] [nm] | Activity [13] | Drug uptake [14] | Drug uptake [15] | Activity (HeLa [16])
C1=Cc2nc1c(-c1ccccc1)c1ccc([nH]1)c(-c1ccccc1)c1nc(c(-c3ccccc3)c3ccc([nH]3)c2-c2ccccc2)C(N2CCCC2)=C1 | 1 | 14.53 10^4/M/cm | 412 | 0.44 10^4/M/cm | 4.56 | 172 | 0.43 | 665 | 412 | 601 | 528 | 664 | 0.25 10^4/M/cm | – | – | –
Cc1ccc(-c2c3nc(c(-c4ccc(C)cc4)c4ccc([nH]4)c(-c4ccc(C)cc4)c4nc(c(-c5ccc(C)cc5)c5ccc2[nH]5)C=C4N2CCCC2)C=C3)cc1 | 4 | 16.52 10^4/M/cm | 414 | 0.58 10^4/M/cm | 5.33 | 280 | 0.54 | 671 | 414 | 602 | 531 | 666 | 0.34 10^4/M/cm | – | – | –
COC(C)c1c(C)c2cc3nc(cc4[nH]c(cc5nc(cc1[nH]2)C(C)=C5C(C)O)c(C)c4CCC(=O)O)C(CCC(=O)O)=C3C (centres undefined) | – | – | – | – | 9.46 | 345 | 0.18 | – | – | – | – | – | – | – | – | –
C1=Cc2nc1c(-c1ccccc1)c1ccc([nH]1)c(-c1ccccc1)c1nc(c(-c3ccccc3)c3ccc([nH]3)c2-c2ccccc2)C(N2CCOCC2)=C1 | 13 | 16.08 10^4/M/cm | 417 | 0.69 10^4/M/cm | 5.06 | 93.4 | 0.25 | 663 | 417 | 596 | 522 | 650 | 0.56 10^4/M/cm | – | – | –
Clc1ccc(-c2c3nc(c(-c4ccc(Cl)cc4)c4ccc([nH]4)c(-c4ccc(Cl)cc4)c4nc(c(-c5ccc(Cl)cc5)c5ccc2[nH]5)C=C4N2CCCC2)C=C3)cc1 | 17 | 14.75 10^4/M/cm | 412 | 0.73 10^4/M/cm | 6.43 | 81.6 | 0.2 | 665 | 412 | 594 | 521 | 648 | 0.67 10^4/M/cm | – | – | –
COc1ccc(-c2c3nc(c(-c4ccc(OC)cc4)c4ccc([nH]4)c(-c4ccc(OC)cc4)c4nc(c(-c5ccc(OC)cc5)c5ccc2[nH]5)C=C4N2CCCC2)C=C3)cc1 | 15 | 13.43 10^4/M/cm | 417 | 0.68 10^4/M/cm | 4.38 | 387 | 0.56 | 683 | 417 | 603 | 535 | 668 | 0.54 10^4/M/cm | Active | Active | Active
C1=Cc2nc1c(-c1ccccc1)c1ccc([nH]1)c(-c1ccccc1)c1nc(c(-c3ccccc3)c3ccc([nH]3)c2-c2ccccc2)C(N2CCCCC2)=C1 | 19 | 8.32 10^4/M/cm | 412 | 0.27 10^4/M/cm | 5.56 | 110 | 0.19 | 669 | 412 | 596 | 524 | 650 | 0.16 10^4/M/cm | – | – | –
